Hits are enriched below; roughly 1.8% of the tested compounds scored in any of these assays.
DAGLB inh – diacylglycerol lipase beta (human) inhibition | HEK293T DAGLB membrane lysate, EnzChek fluorogenic substrate | inhibition, % at 5.17 µM | hit rate 0.059% among 340,000 | AID 504411; in the data active = inhibition above about 34%;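 also: 0% = enzyme with vehicle and 100% = wells lacking enzyme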
Target sequence (Q8NCG7 whole entry, looked up): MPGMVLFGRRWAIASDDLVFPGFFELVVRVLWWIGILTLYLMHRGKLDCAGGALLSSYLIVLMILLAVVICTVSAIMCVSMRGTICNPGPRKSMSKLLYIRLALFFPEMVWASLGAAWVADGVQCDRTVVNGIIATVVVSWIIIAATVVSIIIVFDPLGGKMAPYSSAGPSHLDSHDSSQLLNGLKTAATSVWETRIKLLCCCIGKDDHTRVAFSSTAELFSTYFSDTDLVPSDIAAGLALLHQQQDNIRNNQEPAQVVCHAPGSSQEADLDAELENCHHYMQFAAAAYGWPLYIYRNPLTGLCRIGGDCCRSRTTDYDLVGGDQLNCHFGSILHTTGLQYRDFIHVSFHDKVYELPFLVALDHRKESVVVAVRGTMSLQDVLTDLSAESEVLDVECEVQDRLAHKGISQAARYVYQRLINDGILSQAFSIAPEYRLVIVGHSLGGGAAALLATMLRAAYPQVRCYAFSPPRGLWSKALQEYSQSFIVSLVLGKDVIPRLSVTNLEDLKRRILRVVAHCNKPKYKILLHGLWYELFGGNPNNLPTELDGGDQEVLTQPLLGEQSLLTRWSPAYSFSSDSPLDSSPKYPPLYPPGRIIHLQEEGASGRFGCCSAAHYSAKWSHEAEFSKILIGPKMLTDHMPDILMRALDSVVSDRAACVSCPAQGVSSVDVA
hiPSC survival – enhancers of human iPSC single-cell survival; hiPSC single-cell survival, ATPlite luminescence; 100% = ROCK inhibitor wells, 0% = DMSO; survival enhancement, % at 20 µM; hit rate 0.044% among 360,000; AID 602274; in the data active = survival enhancement above about 18%;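 also: cells exposed to compounds for 16 hours before the ATP read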
Ecoli rRNA inh – inhibits bacterial ribosomal RNA function over humanized ribosomes; E. coli WT GFP vs humanized-ribosome RFP mutants, fluorescence, 24 h; stronger effect = lower value; DMSO median 0, no signal -100; GFP signal change (wild-type ribosome), % (no concentration beside the values); hit rate 1.6% among 350,000; AID 720706;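 active = significant combined selectivity score with lowered wild-type GFP, culture density cut under 30%, mutant RFP and density less affected; inactive = any of these conditions unmet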
SKN-1 inh – blocks SKN-1 activity in C. elegans. AID 624304. C. elegans VP596 Pgst-4::GFP/RFP ratio, acrylamide-induced, 24 h. hit rate 0.49% among 360,000. inhibition, % at 21.8 µM;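 active = interference check ratio from 0.5 to 1.5 plus GFP to RFP signal ratio inhibition reaching or exceeding a fixed threshold, cut at about 30% in these data, passing the limit was not always enough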
MT1-MMP act inh – blocks activation of human MT1-MMP; AID 651647; GFP/RFP ratio change, % at 20 µM; HT1080 RFP-PRO-GFP cells, GFP/RFP ratio fluorescence, overnight; percent of plate control window, DMSO zero; hit rate 0.061% among 360,000; P50281;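 active = GFP/RFP ratio change of at least 30% with cell ATP level not reduced by more than half and red fluorescence within 50% of control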
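Assay system – RFP-PRO-GFP reporter HT1080 cells · Compound dosing – single dose of 20 µM compound, 1% DMSO final · Incubation – overnight compound exposure at 37 °C · Measure – GFP/RFP fluorescence ratio · Benchmarks – DMSO wells and RFP-L50D-GFP cells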
Cneo AK release – causes C. neoformans cell lysis. AID 651654. lysis activity, % at 15 µM. adenylate kinase release luminescence, 4 h; normalised: neutral wells 0, clomiphene wells 100. hit rate 0.2% among 360,000;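 active = mean lysis activity across replicates of at least 80%, whatever share of replicates individually reach that level; inactive = mean lysis activity below 80%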
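Test system: log-phase Cryptococcus neoformans yeast cells; Quantity: yeast cell density of 5 × 10^6 cells/mL; Buffer or medium: YPD; Doses: single compound concentration per well; Timing: 4 h at 37 °C static, read 1 h later; Measured by: AK luminescence; Read-out basis: lysis from increased AK signal; Control set: Clomiphene as positive control.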
Numbers without * were called inactive; . = no result given.

SMILES	DAGLB inh	hiPSC survival	Ecoli rRNA inh	SKN-1 inh	MT1-MMP act inh	Cneo AK release
Cc1ccc(N=Cc2c(O)c3ccccc3oc2=O)c(C)c1	-4	-1	12	-18	-8	-3
Cc1[nH]c2ccccc2c1/C=N/NC(=O)Nc1ccccc1	2	2	-20*	-15	5	.
CC(=O)c1ccc(N2CCN(C(=O)Cc3cccs3)CC2)cc1	1	0	.	16	-6	153*
Nc1ccc(N=Nc2ccccc2)cc1[N+](=O)[O-]	15	-1	-11	57*	6	-1
CCN(c1ccccc1)S(=O)(=O)c1cccc(C(=O)NCC(c2ccc(F)cc2)N2CCOCC2)c1 (stereo not drawn)	3	0	-25*	12	-3	0
COC(=O)c1cccc(-n2cnnn2)c1	0	-4	.	6	1	-1
COc1ccccc1NC(=O)C(=O)NNC(=O)COc1ccc2ccccc2c1	1	0	-21	13	2	-1
COc1ccc(NS(=O)(=O)c2cc([N+](=O)[O-])ccc2NN=Cc2ccccc2OCC(=O)O)cc1	8	0	-32*	3	0	8
Cc1cc(C(=O)Nc2cccc3c2O[C@@H](CN(C)S(=O)(=O)c2ccccc2)[C@@H](C)CN([C@H](C)CO)C3=O)n(C)n1	.	.	-9	.	.	-4
CCn1c2ccccc2c2cc(/C=N/NC(=O)c3ccc(O)cc3)ccc21	0	5	-4	8	8	.
COc1ccc(-c2cc(=O)oc3cc(OCC(C)=O)ccc23)cc1	-2	-1	8	3	-1	1
N/C(=N\OC(=O)c1ccc(Cl)c(Cl)c1)c1cccnc1	-5	2	.	51*	5	-1
COc1ccc(CN(C)C[C@@H]2Oc3c(NS(=O)(=O)c4ccc(C)cc4)cccc3C(=O)N([C@@H](C)CO)C[C@H]2C)cc1	.	.	0	.	.	0
COc1ncccc1-c1nnn(-c2ccc(Cl)c(Cl)c2)n1	-10	1	6	8	-1	-3
C[C@H](CO)N1C[C@H](C)[C@@H](CN(C)C(=O)C2CCC2)Oc2ncc(-c3ccc(F)cc3)cc2C1=O	.	.	-4	.	.	-11
Cc1nc(Sc2ccc(Cl)cc2)c(C#N)c(C)c1[N+](=O)[O-]	-18	0	-20*	7	-10	-1
CCC(C(=O)Nc1nc(C)c(C(=O)OC)s1)c1ccccc1 (stereo not drawn)	-3	0	8	-7	4	1
CCC(=O)N1CC(=O)N2[C@H](CO)[C@H](c3ccc(C#CCc4ccccc4)cc3)[C@@H]2C1	.	.	0	.	.	.
CN1CCc2c(sc3c2C(=O)NC(c2ccccn2)N3)C1 (stereo not drawn)	-3	2	.	55	-4	3
COc1ccc(C(=O)Nc2ccc(Nc3ccccc3)cc2)cc1[N+](=O)[O-]	6	0	-15*	11	9	-1
CCOc1ccc(/C=C2\SC(=S)N(NS(=O)(=O)c3ccc(C)cc3)C2=O)cc1OC	14	3	-24*	-6	1	0
Clc1ccc(-c2nnn(Cc3nc4ccccc4s3)n2)cc1	-16	-1	.	57*	1	-2
C1=C(CCNc2nnnn2-c2ccccc2)CCCC1	-1	-2	.	-1	2	0
N/C(=N\OC(=O)CSc1ccccc1)c1ccc([N+](=O)[O-])cc1	-14	3	5	54*	1	.
Cc1cc(Cl)ccc1Nc1ncccc1C(N)=O	3	0	2	12	1	.
SMILES	DAGLB inh	hiPSC survival	Ecoli rRNA inh	SKN-1 inh	MT1-MMP act inh	Cneo AK release
CC(C)NC(=O)NCC[C@@H]1CC[C@@H](NC(=O)CN(C)C)[C@@H](CO)O1	.	.	0	.	.	97*
CCOc1cc(/C=N/NC(=O)c2ccccc2OCc2ccc(F)cc2)ccc1O	-4	-1	-21*	-9	4	8
CCCn1c(=N)n(CC(O)COc2ccc(C)cc2)c2ccccc21 (stereo not drawn)	1	-1	-26*	-3	3	.
COc1ccc(NC(=O)COC(=O)CCCOc2ccc(Cl)cc2Cl)cc1Cl	-4	-2	-22*	5	5	.
COc1cc(/C=C/C(=O)OCC(=O)N2CCCc3ccccc32)ccc1OCC#N	-5	-2	-24*	-3	0	-3
O=C(Nc1nnc(-c2ccncc2)o1)c1ccccc1	2	0	-35*	-3	0	.
COc1ccc2c3c(n(C)c2c1)[C@@H](CO)N(C(=O)C1CCOCC1)CC31CCN(Cc2cccc(F)c2)CC1	.	.	-2	.	.	.
Clc1cccc(OCc2nc(-c3ccncc3)no2)c1	-4	2	-13	48*	1	.
CC(=O)N(C)C[C@@H]1Oc2ccc(NS(C)(=O)=O)cc2C(=O)N(C)C[C@H]1C	.	.	0	.	.	.
O=C(C[C@@H]1CC[C@H]2[C@@H](COC[C@H](O)CN2C(=O)Nc2ccc(C(F)(F)F)cc2)O1)NCCc1ccncc1	.	.	-57	.	.	-2
Cc1noc(C)c1S(=O)(=O)N(C)C[C@H]1OCCCC[C@@H](C)Oc2ccc(NC(=O)C3CCCCC3)cc2C(=O)N([C@H](C)CO)C[C@H]1C	.	.	0	.	.	-3
O=C(O)c1ccccc1NS(=O)(=O)c1ccc(NN=Cc2cccc(Cl)c2)c([N+](=O)[O-])c1	17	3	-9	3	6	.
Cc1cc(C(=O)N/N=C/c2cc(Br)cc(Br)c2OC(=O)c2cccc(F)c2)n[nH]1	2	1	-31*	8	-14	.
CN(C)C(=O)c1cccc(-c2ccc([C@H]3[C@H](CO)N4CCCCN(C(=O)C5CCC5)C[C@@H]34)cc2)c1	.	.	2	.	.	0
Cc1noc(C)c1NC(=O)Nc1cccc2c1O[C@H](CN(C)S(=O)(=O)c1cn(C)cn1)[C@H](C)CN([C@H](C)CO)C2=O	.	.	.	.	.	96*
O=C(Nc1cc(Cl)ccc1-n1cncn1)c1ccc([N+](=O)[O-])o1	-1	0	-21*	6	-6	-5
CCCN(CCC)C1=CC(=[N+]2CCCC2)CC(C)(C)C1	-1	-2	-47*	4	-2	.
COC/C=C/C1=CC2=CC(=O)C(C)(OC(=O)C3CCCC3)C(=O)C2=CO1 (stereo not drawn)	15	1	2	36*	3	0
O=C(COC(=O)c1ccc([N+](=O)[O-])o1)Nc1ccc(N2CCOCC2)cc1	-3	3	8	5	-3	-2
COc1ccc(-c2csc(Nc3ccccc3)n2)cc1	-1	0	1	35*	2	.
